Test results: ChEMBL document CHEMBL1833940, “Discovery of 3-(2,6-dichloro-3,5-dimethoxy-phenyl)-1-{6-[4-(4-ethyl-piperazin-1-yl)-phenylamino]-pyrimidin-4-yl}-1-methyl-urea (NVP-BGJ398), a potent and selective inhibitor of the fibroblast growth factor receptor family of receptor tyrosine kinase” (J Med Chem, 2011)
Active and inactive are the calls of the source. The rule behind the calls is not given here.

Assays:
[1] = Half life in tumor of RT112/luc1 cells implanted athymic nude mouse at 20 mg/kg, po by LC/MS/MS analysis; assay type: ADME, organism-based, Neoplasm; parameters: dose 20 mg/kg, route oral
Outline: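 Female athymic nude mice carried subcutaneous RT112/luc1 tumors (5×10^6 cells, 50% Matrigel; about 300–400 mm3). Dosing was either 5 mg/kg iv by tail vein in NMP/PEG200 (1:9) or 20 mg/kg oral suspension in PEG300/D5W (2:1). Groups of mice (n = 4) were sacrificed at 0.083–24 h. Plasma and tumor levels were measured by LC-MS/MS (LOQ 5 ng/mL, 10 ng/g).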

[2] = Plasma clearance in RT112/luc1 cells implanted athymic nude mouse at 5 mg/kg, iv by LC/MS/MS analysis; assay type: ADME, organism-based; parameters: dose 5 mg/kg, route intravenous
Outline: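 Female athymic nude mice carrying subcutaneous RT112/luc1 tumors (ca. 300–400 mm3). Dosing was 5 mg/kg iv by tail vein in NMP/PEG200 (1:9) or 20 mg/kg by oral gavage as a suspension in PEG300/D5W (2:1). Groups (n = 4) were sacrificed from 0.083 to 24 h. Plasma and tumor were measured by LC-MS/MS (LOQ 5 ng/mL, 10 ng/g). Noncompartmental analysis used the linear trapezoidal AUC; F was calculated from dose-normalized AUC.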

Rattus norvegicus [3] = assay: Dose normalized AUC in Wistar rat at 5 mg/kg, iv by LC-MS/MS analysis; assay type: ADME, organism-based; parameters: dose 5 mg/kg, route intravenous; conditions: in vivo
Outline: (§1)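 Female Wistar rats received either an iv femoral-vein dose of 5 mg/kg in NMP/PEG200 (1:9) or an oral dose of monophosphate salt at 10 mg/kg (free base) in acetate buffer pH 4.6/PEG300. Plasma was sampled by sublingual bleeding at 0.083–24 h (n = 4 staggered, or n = 3–4 serial). Plasma levels were measured by LC-MS/MS (LOQ 10 ng/mL).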

[4] = Clearance in Wistar rat at 5 mg/kg, iv by LC-MS/MS analysis; assay type: ADME, organism-based; parameters: dose 5 mg/kg, route intravenous; conditions: in vivo; outline: as §1
[5] = Apparent terminal half life in Wistar rat at 10 mg/kg, po by LC-MS/MS analysis; assay type: ADME, organism-based; parameters: dose 10 mg/kg, route oral; conditions: in vivo, read-out: t1/2 lambda z (converted)
Outline: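 Female Wistar rats. IV: 5 mg/kg into the femoral vein as a solution in NMP/PEG200 (1:9, v/v). Oral: monophosphate salt at 10 mg/kg (free base equivalents) as a solution in acetic acid–acetate buffer pH 4.6/PEG300. Plasma was taken by sublingual bleeding at 0.083–24 h, from staggered groups (n = 4) or one sequentially bled group. Assayed by LC-MS/MS (LOQ 10 ng/mL); noncompartmental analysis.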

RT-112 [6] = assay: Antiproliferative activity against human RT112 cells overexpressing wild type FGFR3 after 72 hrs; assay type: functional, cell-based; conditions: RT-112, 72 h
Outline: (§2)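 Bladder cancer lines from ATCC or DSMZ were seeded in 96-well plates (RT4, RT112 at 8500 cells/well; others at 5000 cells/well) in growth medium. Compound dilutions or DMSO were added 24 h later and incubated 72 h. Cells were fixed with glutaraldehyde, stained with 0.05% methylene blue and eluted with 3% HCl, then OD650 nm was read.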

HT1197 = assay: Antiproliferative activity against human HT1197 cells after 72 hrs; assay type: functional, cell-based; conditions: HT1197, 72 h; outline: as §2
VM-CUB-1 = assay: Antiproliferative activity against human VMCUB1 cells after 72 hrs; assay type: functional, cell-based; conditions: VM-CUB-1, 72 h; outline: as §2
[7] = target: Tyrosine-protein kinase Mer (Homo sapiens, UniProt Q12866); assay: Inhibition of recombinant MER
Outline: (§3)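 Purified recombinant kinases under optimized conditions, with peptide substrates and ATP at each kinase's Km. Phosphorylation was read out by microfluidic mobility shift, and IC50 values were obtained.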

[8] = target: Cyclin-dependent kinase 2 (Homo sapiens, UniProt P24941); assay: Inhibition of recombinant CDK2; outline: as §3
Ephrin type-B receptor 4 = Ephrin type-B receptor 4 (Homo sapiens, UniProt P54760); assay: Inhibition of recombinant EPHB4; outline: as §3
[9] = target: Glycogen synthase kinase-3 beta (Homo sapiens, UniProt P49841); assay: Inhibition of recombinant GSK3-beta
Outline: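 Purified recombinant kinases under optimized conditions with peptide substrates. ATP was set at each kinase's Km. Phosphorylation was read by microfluidic mobility-shift separation of substrate and product; IC50 determined.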

Insulin receptor = Insulin receptor (Homo sapiens, UniProt P06213); assay: Inhibition of recombinant INSR; outline: as §3
[10] = Inhibition of recombinant PKA
Outline: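 Purified recombinant kinases with peptide substrates and ATP at each kinase's Km. Read-out was microfluidic mobility shift.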

[11] = target: Proto-oncogene tyrosine-protein kinase Src (Homo sapiens, UniProt P12931); assay: Inhibition of recombinant SRC
Outline: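 Purified recombinant kinases were tested under optimized conditions with peptide substrates. ATP was set at each kinase's Km. Phosphorylation was read out by microfluidic mobility shift, and IC50 values were determined.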

Rattus norvegicus [12] = assay: Inhibition of FGFR autophosphorylation in RT112 tumor bearing nude rowett rat assessed as decrease in pFRS2 concentration at 4.25 to 8.51 mg/kg, po administered as a single dose after 24 hrs by Western blot analysis; assay type: functional, organism-based
Outline: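 RT112 tumor-bearing nude Rowett rats (n = 4) received a single oral dose of monophosphate salt at 4.25 or 8.51 mg/kg free base. Tumors were collected at time points up to 24 h and lysed in Tris/Triton buffer with vanadate and protease inhibitors. Western blots were run for pFRS2(Tyr196) and pMAPK, with total FRS2, total MAPK or β-tubulin as loading controls.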

RT-112 [13] = assay: Antitumor activity against human RT112 cells xenografted in nude Rowett rat assessed as tumour stasis at 5 mg/kg, po qd administered for 20 days; assay type: functional, organism-based; parameters: dose 5 mg/kg
Outline: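 Female nude Rowett rats aged 6–9 weeks were given 1×10^6 RT112 cells subcutaneously in HBSS/50% Matrigel. Treatment began at about 100 mm3 mean tumor volume (n = 8): monophosphate salt in acetate buffer pH 4.6/PEG300 (1:1) by gavage, 5 mL/kg, at 5, 10, 15 mg/kg/qd free base for 20 days. Tumors were measured by caliper (L×W×H×π/6). Readouts were T/C and % regression from start volume.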

Rattus norvegicus [14] = assay: Inhibition of FGFR autophosphorylation in RT112 tumor bearing nude rowett rat assessed as decrease in pFRS2 concentration at 8.51 mg/kg, po administered as a single dose after 16 hrs by Western blot analysis; assay type: functional, organism-based; parameters: dose 8.51 mg/kg
Outline: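 RT112 subcutaneous xenografts in female nude Rowett rats (n = 4). Single oral gavage of the monophosphate salt at 4.25 or 8.51 mg/kg (free base equivalents) in acetic acid–acetate buffer pH 4.6/PEG300 (1:1). Tumors were collected at time points up to 24 h, frozen, homogenized and lysed. Western blots probed pFRS2(Tyr196) and pMAPK, with total FRS2, total MAPK or β-tubulin as loading controls.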

Tumour = assay: Drug uptake in tumour of nude Rowett rat bearing human RT112 cells at 4.25 mg/kg, po administered as a single dose after 24 hrs by LC-MS/MS analysis; assay type: ADME, organism-based, Neoplasm, RT-112; parameters: dose 4.25 mg/kg, route oral; conditions: in vivo
Outline: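 Nude Rowett rats bearing subcutaneous RT112 tumors (n = 4) received a single gavage of monophosphate salt at 4.25 or 8.51 mg/kg free base in acetate buffer pH 4.6/PEG300. Tumors were collected at intervals after dosing, frozen and homogenized in an equal volume of ice-cold PBS. Compound levels were measured by LC-MS/MS (LOQ 3 ng/mL).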

Ephrin type-B receptor 4, sequence (P54760 whole entry): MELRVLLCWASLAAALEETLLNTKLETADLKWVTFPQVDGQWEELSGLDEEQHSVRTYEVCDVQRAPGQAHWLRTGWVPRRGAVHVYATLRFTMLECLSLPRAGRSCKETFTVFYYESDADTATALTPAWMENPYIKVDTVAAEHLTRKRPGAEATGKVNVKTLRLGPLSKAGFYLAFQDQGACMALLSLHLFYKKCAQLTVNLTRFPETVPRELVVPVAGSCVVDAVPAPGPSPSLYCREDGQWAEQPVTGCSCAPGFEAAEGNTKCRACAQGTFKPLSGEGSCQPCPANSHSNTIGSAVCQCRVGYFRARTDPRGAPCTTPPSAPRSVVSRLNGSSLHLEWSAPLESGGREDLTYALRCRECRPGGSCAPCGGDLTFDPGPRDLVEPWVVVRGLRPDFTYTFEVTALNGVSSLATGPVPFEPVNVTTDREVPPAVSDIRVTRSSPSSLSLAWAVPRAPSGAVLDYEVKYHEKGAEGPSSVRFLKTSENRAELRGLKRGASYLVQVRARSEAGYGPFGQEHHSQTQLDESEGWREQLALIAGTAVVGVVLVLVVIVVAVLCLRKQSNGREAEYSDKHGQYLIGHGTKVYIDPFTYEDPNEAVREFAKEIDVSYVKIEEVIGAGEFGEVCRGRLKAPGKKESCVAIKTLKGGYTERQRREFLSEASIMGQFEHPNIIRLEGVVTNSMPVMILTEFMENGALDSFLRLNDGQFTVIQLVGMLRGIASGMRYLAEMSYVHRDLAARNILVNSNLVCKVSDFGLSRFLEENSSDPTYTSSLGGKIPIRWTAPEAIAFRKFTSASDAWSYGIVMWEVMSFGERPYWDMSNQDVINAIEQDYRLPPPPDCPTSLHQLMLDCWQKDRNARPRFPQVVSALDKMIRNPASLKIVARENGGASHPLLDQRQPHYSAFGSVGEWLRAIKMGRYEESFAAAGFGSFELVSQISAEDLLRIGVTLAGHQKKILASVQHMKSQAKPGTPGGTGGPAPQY
Glycogen synthase kinase-3 beta, sequence (P49841 whole entry): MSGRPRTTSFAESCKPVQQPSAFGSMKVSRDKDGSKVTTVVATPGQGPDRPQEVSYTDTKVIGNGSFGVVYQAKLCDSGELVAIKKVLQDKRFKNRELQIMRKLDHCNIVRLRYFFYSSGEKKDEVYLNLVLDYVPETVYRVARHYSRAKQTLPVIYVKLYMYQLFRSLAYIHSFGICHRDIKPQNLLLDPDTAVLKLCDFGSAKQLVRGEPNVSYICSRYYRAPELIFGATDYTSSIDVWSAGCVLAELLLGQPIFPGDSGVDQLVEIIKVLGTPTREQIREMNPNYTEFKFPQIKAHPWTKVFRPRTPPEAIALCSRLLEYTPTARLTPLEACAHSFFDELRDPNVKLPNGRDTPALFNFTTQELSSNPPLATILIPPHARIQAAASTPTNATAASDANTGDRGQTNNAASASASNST
Proto-oncogene tyrosine-protein kinase Src, sequence (P12931 2-536 limits assumed): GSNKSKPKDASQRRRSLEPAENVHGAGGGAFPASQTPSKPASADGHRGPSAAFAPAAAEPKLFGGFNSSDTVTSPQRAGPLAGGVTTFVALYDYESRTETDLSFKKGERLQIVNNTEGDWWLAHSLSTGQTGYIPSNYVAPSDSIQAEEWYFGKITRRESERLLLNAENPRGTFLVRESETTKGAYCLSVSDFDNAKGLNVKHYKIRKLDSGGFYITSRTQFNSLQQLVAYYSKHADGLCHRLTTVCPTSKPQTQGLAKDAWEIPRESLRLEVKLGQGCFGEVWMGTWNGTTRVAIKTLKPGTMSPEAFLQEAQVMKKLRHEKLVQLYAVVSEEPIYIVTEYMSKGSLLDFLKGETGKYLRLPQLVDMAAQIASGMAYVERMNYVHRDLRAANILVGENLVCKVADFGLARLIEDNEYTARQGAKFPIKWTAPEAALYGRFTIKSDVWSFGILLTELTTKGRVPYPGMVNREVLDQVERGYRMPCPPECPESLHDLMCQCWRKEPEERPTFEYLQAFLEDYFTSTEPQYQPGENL
Insulin receptor, sequence (P06213 28-758 limits assumed): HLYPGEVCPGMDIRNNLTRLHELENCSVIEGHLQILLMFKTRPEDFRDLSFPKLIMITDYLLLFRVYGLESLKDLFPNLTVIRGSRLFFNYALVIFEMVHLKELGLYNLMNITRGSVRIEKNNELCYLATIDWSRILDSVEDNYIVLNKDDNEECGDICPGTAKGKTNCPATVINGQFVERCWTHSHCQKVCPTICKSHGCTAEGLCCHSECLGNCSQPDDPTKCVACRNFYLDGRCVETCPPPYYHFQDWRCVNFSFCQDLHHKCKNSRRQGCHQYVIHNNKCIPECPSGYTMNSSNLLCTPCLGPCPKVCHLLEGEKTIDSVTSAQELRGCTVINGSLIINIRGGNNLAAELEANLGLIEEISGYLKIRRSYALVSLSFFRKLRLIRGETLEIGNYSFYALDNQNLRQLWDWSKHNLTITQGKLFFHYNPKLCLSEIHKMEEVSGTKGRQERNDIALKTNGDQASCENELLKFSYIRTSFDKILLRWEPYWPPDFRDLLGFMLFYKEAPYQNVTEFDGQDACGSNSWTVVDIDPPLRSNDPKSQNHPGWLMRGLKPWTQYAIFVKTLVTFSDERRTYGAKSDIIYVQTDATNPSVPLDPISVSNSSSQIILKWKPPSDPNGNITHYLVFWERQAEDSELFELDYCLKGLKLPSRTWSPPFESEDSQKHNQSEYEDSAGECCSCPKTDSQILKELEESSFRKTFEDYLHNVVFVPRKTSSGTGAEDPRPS
Insulin receptor, sequence (P06213 763-1382 limits assumed): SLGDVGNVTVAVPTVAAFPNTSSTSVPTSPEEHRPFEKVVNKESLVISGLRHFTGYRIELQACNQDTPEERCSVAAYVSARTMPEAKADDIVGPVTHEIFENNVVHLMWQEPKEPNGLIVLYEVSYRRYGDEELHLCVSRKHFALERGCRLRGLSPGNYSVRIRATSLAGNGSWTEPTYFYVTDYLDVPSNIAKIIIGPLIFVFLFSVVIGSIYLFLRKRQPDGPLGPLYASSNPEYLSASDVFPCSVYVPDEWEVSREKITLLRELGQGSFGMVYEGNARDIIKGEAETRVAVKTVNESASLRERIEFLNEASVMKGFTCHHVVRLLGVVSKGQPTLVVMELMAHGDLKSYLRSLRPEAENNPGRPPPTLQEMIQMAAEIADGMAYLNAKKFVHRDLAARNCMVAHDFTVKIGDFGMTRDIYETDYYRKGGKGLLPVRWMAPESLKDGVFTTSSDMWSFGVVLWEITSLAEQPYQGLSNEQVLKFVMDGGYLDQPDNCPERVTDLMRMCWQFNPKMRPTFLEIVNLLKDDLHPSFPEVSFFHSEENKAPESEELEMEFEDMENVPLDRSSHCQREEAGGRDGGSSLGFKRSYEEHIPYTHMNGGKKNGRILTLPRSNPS
Tyrosine-protein kinase Mer, sequence (Q12866 whole entry): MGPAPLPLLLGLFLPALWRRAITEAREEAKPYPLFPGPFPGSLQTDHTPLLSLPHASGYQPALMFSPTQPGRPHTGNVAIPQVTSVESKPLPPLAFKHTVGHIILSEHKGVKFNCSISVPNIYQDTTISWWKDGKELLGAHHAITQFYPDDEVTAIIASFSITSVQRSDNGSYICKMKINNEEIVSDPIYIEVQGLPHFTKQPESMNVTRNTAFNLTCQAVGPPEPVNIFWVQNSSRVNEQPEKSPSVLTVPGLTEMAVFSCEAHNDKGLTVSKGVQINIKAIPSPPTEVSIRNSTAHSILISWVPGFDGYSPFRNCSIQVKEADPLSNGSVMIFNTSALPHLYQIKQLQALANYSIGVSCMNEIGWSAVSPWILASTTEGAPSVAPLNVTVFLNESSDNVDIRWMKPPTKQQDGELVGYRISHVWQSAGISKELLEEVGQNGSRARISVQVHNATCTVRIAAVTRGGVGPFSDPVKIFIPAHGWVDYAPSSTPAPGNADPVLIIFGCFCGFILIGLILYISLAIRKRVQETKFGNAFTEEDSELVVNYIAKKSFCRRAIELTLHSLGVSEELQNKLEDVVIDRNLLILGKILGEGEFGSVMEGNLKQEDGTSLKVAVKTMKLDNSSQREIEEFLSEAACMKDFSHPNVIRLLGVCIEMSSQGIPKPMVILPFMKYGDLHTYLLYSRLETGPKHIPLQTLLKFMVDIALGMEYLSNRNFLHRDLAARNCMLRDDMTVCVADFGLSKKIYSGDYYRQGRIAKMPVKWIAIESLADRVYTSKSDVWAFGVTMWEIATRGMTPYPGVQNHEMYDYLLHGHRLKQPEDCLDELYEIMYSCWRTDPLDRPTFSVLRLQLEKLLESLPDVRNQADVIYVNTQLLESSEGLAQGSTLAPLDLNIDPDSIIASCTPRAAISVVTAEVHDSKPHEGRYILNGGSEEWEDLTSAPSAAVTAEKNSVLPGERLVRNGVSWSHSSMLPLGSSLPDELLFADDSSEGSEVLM

half-life [1]: 13 h
clearance [2]: 55 mL/min/kg
AUC/dose (Rattus norvegicus [3]): 0.49 µM·h
clearance [4]: 60 mL/min/kg
half-life [5]: 4.8 h
IC50 [7]: > 10 µM
IC50 [8]: > 10 µM
IC50 (Ephrin type-B receptor 4): > 10 µM
IC50 [9]: > 10 µM
IC50 (Insulin receptor): > 10 µM
IC50 [10]: > 10 µM
IC50 [11]: > 10 µM
Drug uptake (Tumour): 0.12 nmol/g
Compound: CCN1CCN(c2ccc(Nc3cc(N(C)C(=O)Nc4c(Cl)c(OC)cc(OC)c4Cl)ncn3)cc2)CC1.O=P(O)(O)O [INFIGRATINIB PHOSPHATE]
IC50 (RT-112 [6]): 0.005 µM
IC50 (HT1197): 1.16 µM
IC50 (VM-CUB-1): > 3 µM
inhibition (Rattus norvegicus [12]): inactive
Activity (RT-112 [13]): Active
inhibition (Rattus norvegicus [14]): Active
